Here are results for seven compounds from ChEMBL document CHEMBL1287789, “4-deoxy-4-fluoro-xyloside derivatives as inhibitors of glycosaminoglycan biosynthesis” (Bioorg Med Chem Lett, 2010).

Data set [1] is filed under the species Bos taurus. Description: Inhibition of glycosaminoglycan biosynthesis in BLMVEC assessed as [3H]glucosamine incorporation at 300 uM after 24 hrs by liquid scintillation counting. The format is functional. The essentials: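 Cells seeded at 2 × 10⁵/well and grown 24 h at 37 °C, then switched to DMEM with 1 mM glucose and 10% dialyzed FBS. Treated 24 h with 300 µM compound (from 30 mM DMSO stock) or DMSO alone, with ³H-glucosamine. Pronase digest overnight at 37 °C; GAGs bound to DEAE-Sepharose, washed at pH 6.0 with 0.1 M NaCl, eluted with 1 M NaCl; eluate radioactivity by scintillation counting.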

Data set [2] is described as follows: Cytotoxicity against BLMVEC assessed as cell viability at <=300 uM after 24 hrs by celltiter blue assay. Set-up: species or system Bos taurus. To be noted: cattle. In short, it runs like this: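 Bovine lung microvascular endothelial cells seeded at 2.5 × 10⁴ cells/well in duplicate, Ham's F-12 with 10% FBS. Exposed to DMSO (control) or compound at 0.1, 0.3 and 1.0 mM for 24 h at 37 °C; 3% H₂O₂ as control. CellTiter-Blue added for 2 h, stopped with 3% SDS, fluorescence read at ex 560/em 590 nm.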
Background: Resazurin is reduced to fluorescent resorufin, in cell work by metabolically active cells.

For data set [3], the species on record is Bos taurus. Description: Inhibition of glycosaminoglycan biosynthesis in BLMVEC assessed as [3H]-labeled-GAG chains by anion exchange chromatography. It is filed as functional. The conditions noted are these: dose or concentration not given here. The essentials: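 ³H-glucosamine-labelled GAG chains from cells given 300 µM compound or DMSO for 24 h were run on DEAE-HPLC. Elution over 80 min with a 0.2–1 M NaCl linear gradient, monitored by an in-line radiometric detector; heparan sulfate and chondroitin sulfate resolved as separate peaks between 20 and 50 min.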

The structures appear in SMILES notation. Activity calls are given as the source filed them. The calls are words filed in the database; no cut-off is given here.

Regarding `O[C@@H]1[C@@H](O)[C@@H](n2cc(-c3ccc4ccccc4c3)nn2)OC[C@H]1F`, the inhibition result in the data set filed under Bos taurus [1] is “Active”. In addition, in data set [2], the Activity result is recorded as “Non-toxic”.

With `O[C@@H]1[C@@H](O)[C@H](n2cc(COCc3ccc4ccccc4c3)nn2)OC[C@H]1F`, in the data set listed under Bos taurus [1], the inhibition result was “inactive”. Moreover, the Activity entry in data set [2] is on record as “Non-toxic”.

On to `O[C@@H]1[C@@H](O)[C@@H](n2cc(COc3ccc(F)cc3)nn2)OC[C@H]1F`, for which the inhibition result in the data set filed under Bos taurus [1] was “Active”. Also, the Activity result in data set [2] is on record as “Non-toxic”.

`O[C@@H]1[C@@H](O)[C@@H](n2cc(COCc3ccc4ccccc4c3)nn2)OC[C@H]1F`: the inhibition result in the data set filed under Bos taurus [1] was “Active”. In data set [2], the Activity entry is recorded as “Non-toxic”.

Regarding `O[C@@H]1[C@@H](O)[C@H](n2cc(COc3ccc(F)cc3)nn2)OC[C@H]1F`, the inhibition entry in the data set listed under Bos taurus [1] was “Active”. Besides, the Activity entry in data set [2] is “Non-toxic”.

In the case of `O=[N+]([O-])c1ccc(OCc2cn([C@@H]3OC[C@@H](F)[C@H](O)[C@H]3O)nn2)cc1`, the inhibition in the data set listed under Bos taurus [1] and in the data set filed under Bos taurus [3] was 80% in each case. In data set [2], the Activity entry is “Non-toxic”.

As for `O=[N+]([O-])c1ccc(OCc2cn([C@H]3OC[C@@H](F)[C@H](O)[C@H]3O)nn2)cc1`, the inhibition in the data set filed under Bos taurus [1] and in the data set filed under Bos taurus [3] was 80% in each case. For the same compound, the Activity entry in data set [2] was “Non-toxic”.

The term inhibition denotes the percentage by which the read-out fell short of the control.
